High-throughput results: PubChem, Johns Hopkins Ion Channel Center
RGS4 pot – RGS4 potentiators or activators, primary screen, cell-based, HEK293 M3R inducible RGS4, calcium flux | AID 463111, 2010 | 310,000 tested, 0.92% active | B-score at 10 µM | carbachol calcium flux Fluo4; hits give low values;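 active = B-score of the integrated calcium signal more than 4 SD below the library mean, with starting fluorescence not abnormally high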;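 also: negative B-score means reduced calcium response which marks RGS4 activation or potentiation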
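System: HEK293 FlpIn-TREx cells, stable M3R, doxycycline-inducible RGS4. Timing: overnight RGS4 induction, 30 min dye load 37 °C, 20 min compound RT. Also added: carbachol, ECmax concentration. Measured by: Fluo4 fluorescence kinetic imaging of calcium. Evaluation: integrated calcium ratio converted to B score.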
MrgX1 agonist – agonists of human MrgX1 receptor, primary screen, HEK293 cells, Fluo-4 calcium flux | Mas-related G-protein coupled receptor member X1 (Homo sapiens), Q96LB2 | Fluo-4 calcium fluorescence, agonist mode; hits give high values | B-score at 10 µM | 310,000 tested, 0.44% active | AID 588627, 2011;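 active = calcium response B-score plate-corrected fluorescence ratio at least 3 library SD, with starting fluorescence B-score inside 5 SD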
Target sequence (Q96LB2 whole entry, looked up): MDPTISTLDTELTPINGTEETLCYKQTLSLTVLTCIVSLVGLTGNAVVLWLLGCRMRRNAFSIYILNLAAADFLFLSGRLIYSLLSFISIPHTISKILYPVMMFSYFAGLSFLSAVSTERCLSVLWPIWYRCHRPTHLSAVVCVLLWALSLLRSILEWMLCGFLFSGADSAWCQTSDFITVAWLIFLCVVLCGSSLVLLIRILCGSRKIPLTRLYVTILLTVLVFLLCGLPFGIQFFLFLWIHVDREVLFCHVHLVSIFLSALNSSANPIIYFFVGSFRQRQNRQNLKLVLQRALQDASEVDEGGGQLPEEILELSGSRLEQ
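Material: MrgX1-expressing HEK293 cells; input: 15,000 cells per well; doses: test compound given as first of three sequential additions; schedule: overnight plating before 1 h dye loading; technique: Fluo-4 NW calcium-flux fluorescence, kinetic read; evaluation: baseline-normalised fluorescence change ratio, B-scored; control set: plate-wise positive and negative controls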
MrgX1 PAM – positive allosteric modulators of MrgX1, primary screen, HEK293 cells, Fluo-4 calcium flux. Mas-related G-protein coupled receptor member X1 (Homo sapiens), Q96LB2. FDSS; hits give high values. B-score at 10 µM. 310,000 tested, 0.63% active. AID 588675, 2011;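 active = plate-corrected calcium response at least 3 library SD above typical, normal starting fluorescence, not activating the receptor alone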;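 also: compound read alongside a low EC10 to EC30 dose of BAM8-22 agonist; peak minus trough fluorescence over baseline measured at the second addition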
RGS4 block – RGS4 inhibitors, primary screen, cell-based, HEK293 M3R inducible RGS4, calcium flux; Regulator of G-protein signaling 4 (Homo sapiens), P49798; Fluo-4 calcium flux; hits give high values; triggered by carbachol at its EC20; B-score at 10 µM; 310,000 tested, 0.45% active; AID 463165, 2010;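 active = B-score, a plate-corrected calcium signal, over three deviations above library mean, with baseline fluorescence within five deviations of library mean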;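 also: RGS4 expression induced by doxycycline in cells with stable M3 receptor; B-score is computed from the integrated fluorescence ratio over baseline after carbachol; higher B-score means a larger calcium signal and so more RGS4 inhibition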
Target sequence (P49798 whole entry, looked up): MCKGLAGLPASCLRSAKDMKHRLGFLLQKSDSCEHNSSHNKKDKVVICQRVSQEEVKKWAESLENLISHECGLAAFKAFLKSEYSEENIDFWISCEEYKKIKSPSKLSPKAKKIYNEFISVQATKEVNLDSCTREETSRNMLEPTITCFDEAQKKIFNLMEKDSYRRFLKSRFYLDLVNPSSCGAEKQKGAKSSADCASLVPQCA
MrgX1 antag – antagonists of human MrgX1 receptor, primary screen, HEK293 cells, Fluo-4 calcium flux | BAM8-22 antagonism; hits give low values | B-score at 10 µM | 310,000 tested, 1.3% active;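 active = calcium-response B-score plate-corrected more than 3 library SD below zero, starting fluorescence within 5 deviations, no agonist response on first addition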;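 also: peak minus trough fluorescence over baseline after final BAM8-22 challenge near maximal dose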
The depositor's hits bear a star; i = inactive; · = no result shown. Shown are actives, neighbours in structure and some others; about 3.5% of the full set was active somewhere.

SMILES	RGS4 pot	MrgX1 agonist	MrgX1 PAM	RGS4 block	MrgX1 antag
CCCS(=O)(=O)c1c(S(=O)(=O)CCC)c2ccc(C(N)=O)cn2c1C(=O)c1ccc(OC)cc1	i	i	i	i	i
O=[N+]([O-])c1ccc(S(=O)(=O)N2CCN(C3CCN(Cc4ccccc4)CC3)CC2)cc1	-7.5*	i	i	i	i
COc1ccccc1C1NC=C([N+](=O)[O-])C=C1[N+](=O)[O-] (stereo not given)	i	29*	i	i	i
CN1CCN(C(=O)CCCN2C(=O)/C(=C/c3cccc(Br)c3)SC2=S)CC1	-7.2*	·	·	i	·
Cc1ccc(F)cc1NC(=O)COC(=O)COc1ccc(C#N)cc1	i	i	i	i	i
COc1ccc(-c2nnc(SCc3c(C)noc3C)o2)cc1	i	i	i	i	i
O=C1ON=C(c2ccccc2)/C1=C\c1ccco1	i	i	i	i	i
Cc1cc(C)c(NC(=O)c2cc(C(=O)O)ccc2C(=O)O)c([N+](=O)[O-])c1	i	i	i	i	i
COc1ccc(/C=N/NC(=O)c2ccc3ccccc3c2)cc1OS(=O)(=O)c1ccc(NC(C)=O)cc1	-9.3*	i	i	i	i
Cc1ccc(-n2ncc3c(NNC(=O)c4cccs4)ncnc32)cc1	i	i	i	i	i
O=c1oc2c3c4c(cc2s1)CCCN4CCC3	i	i	i	i	i
CCN(Cc1cnn(C)c1)Cc1nc(C(c2ccccc2)c2ccccc2)no1	i	i	i	i	i
O=C(Nc1cccc(Br)c1)c1ccc(CN2CCc3ccccc3C2)cc1	-8.8*	i	i	i	-6.1*
CCOC(=O)C1(Cc2cccc(Cl)c2)CCCN(C(=O)c2ccc(COC)s2)C1 (stereo not given)	i	i	i	i	i
Cc1cccc(C(=O)OCC(=O)N2CCC(c3ccccc3)=N2)c1O	i	i	i	i	i
CC(C)N1CCN(CCCc2ccccc2)CC1CCO (stereo not given)	i	i	i	i	i
Cc1ccc(CN2C(=O)/C(=C\c3ccc(C(=O)NCc4cccnc4)cc3)Oc3ccccc32)cc1	i	i	i	i	-4.6*
CCNc1nc(NCC)n2c(SCC(=O)Nc3ccccc3C(F)(F)F)nnc2n1	i	i	i	i	i
CSc1nsc(SCC(=O)Nc2nc3ccc(C)cc3s2)n1	i	i	i	i	i
CC(C)Sc1nc(N2CCCC2)c2c(c1C#N)CC(C)(C)OC2	-7.2*	i	i	i	i
COc1cc(/C=N\N=C2/SC(CC(=O)O)C(=O)N2c2ccc(O)cc2)ccc1O (stereo not given)	i	i	i	i	-8.2*
CCOc1cc(CNc2ccc(S(N)(=O)=O)cc2)cc(Cl)c1OC	i	i	i	i	i
C#CCOCCOCCOCCNc1nc(N2CCN(C(=O)CCCCCCCCCCNC(=O)[C@H]([C@@H](C)CC)n3cc(CCCCN=C(N)N)nn3)CC2)nc(N2CCN(C(=O)CCCCCCCCCCNC(=O)[C@@H]([C@H](C)O)n3cc(C)nn3)CC2)n1	·	i	i	·	i
COc1ccc(OC)c(NC(=O)NC2CCCCCCC2)c1	i	i	i	i	i
CSc1sccc1/C=C(/C#N)C(=O)c1ccco1	i	37*	i	i	i
SMILES	RGS4 pot	MrgX1 agonist	MrgX1 PAM	RGS4 block	MrgX1 antag
C=CCOc1ccc(/C=C2\SC(=Nc3cccnc3)NC2=O)cc1	i	i	i	i	-4.9*
COc1ccc(CC(=O)N(C)CC(=O)Nc2cccc(F)c2)cc1S(=O)(=O)N1CCOCC1	i	i	i	i	-5.3*
Cc1ccc(/C=N/NC(=O)c2nc3nc(C)cc(C)n3n2)cc1	i	i	i	i	-4.7*
CC(C)Oc1ccc(Cn2c(-c3ccco3)n[nH]c2=S)cc1	-7.3*	i	i	i	i
O=C(O)C/C(=C\c1ccc2c(c1)OCO2)c1nc2ccccc2s1	i	i	i	i	i
COC(=O)COn1c(SCC(=O)OC)nc2ccccc2c1=O	i	i	i	i	-4.6*
CSc1ccc(Cl)c(C(=O)NCCOc2cc(C)ccc2C(C)C)c1	-7.2*	i	i	i	i
CCOC(=O)c1c(-c2ccccc2)nnn1-c1nc(OCC)nc(N2CCCCC2)n1	-8.7*	i	i	i	i
O=C(CSc1nnc2ccccn12)N1CCOCC1	i	i	i	i	i
O=C(c1ccccc1[N+](=O)[O-])N1N=C(c2ccccc2)CC1(O)C(F)(F)F (stereo not given)	-9.3*	i	i	i	i
Cc1[nH]c2ccccc2c1/C=N/Nc1ccc([N+](=O)[O-])cc1	i	i	i	i	-4.9*
COc1ccc2oc(C(=O)OCC(=O)Nc3ccccc3)c(C)c2c1	i	i	i	i	i
COn1c2c(c3c4nonc4ccc31)CCCC2	i	i	i	i	i
CC(C)CO/C(=N/S(=O)(=O)c1ccccc1)c1ccccc1	i	i	i	i	i
CC(C)CCN1C(=O)c2ccc(C(=O)NCc3ccccn3)cc2C1=O	i	i	i	i	i
Nc1ccc(-c2nc3ccccc3o2)cc1	i	i	i	i	i
NC(=S)N/N=C\c1ccccc1OCc1ccccc1	i	i	i	i	-8.7*
COc1ccc(C2=NOC(C(=O)NCCN3CCOCC3)C2)cc1 (stereo not given)	i	i	i	i	i
CCOc1ccc(S(=O)(=O)Nc2ccc(C(=O)NCC3(N4CCCCC4)CCCCC3)cc2)cc1	i	i	i	i	-9.8*
Cc1cccc(C(=O)NNC(=O)CCC(=O)Nc2cccc(Cl)c2C)c1	i	i	i	i	-6.9*
O=C(C1CCN(Cc2ccc(Cl)cc2)CC1)N1CCN(C(c2ccccc2)c2ccccc2)CC1	-8*	i	i	i	i
